ChEMBL document CHEMBL1124534, “Synthesis, mechanism of action, and biological evaluation of mitosenes” (1989)
Converted amounts (≈) assume the structure as drawn.

What was measured:
Mus musculus [1] = test: Ability of intraperitoneally administered compound (3 mg/kg/day) to inhibit growth of human tumor xenograft GXF 97 was assessed on day 21 in nude mice; type: functional
In short: (§1)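 GXF 97 human gastric xenograft grown subcutaneously in nude mice for 24 days, then randomized; dosing began 1 day later as ip injections on days 1-4. Groups had 4-5 mice. Tumor length and width were measured. %T/C = median relative tumor size of treated / median relative tumor size of controls.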

Mus musculus [2] = test: Compound (10 mg/Kg) was evaluated in vivo for antitumor activity against MAC 16 in female NMRI mice on day 12 and ratio of tumor weight of treated to that of control was determined; type: functional
Mus musculus [3] = test: Body wieght treated/body weight untreated controls of compound (10 mg/Kg) was evaluated in vivo for antitumor activity against MAC 16 in female NMRI mice on day 4; type: functional
Mus musculus [4] = test: Median survival time in days for antitumor activity against P388 Leukemia in CD2 mice at single dose treatment of 8 mg/Kg
Mus musculus [5] = test: Percent T/C ([…]) for antitumor activity against P388 Leukemia in CD2 mice at fractioned dose treatment of 12 mg/kg; type: functional; details: in the assay text read “single dose” for “fractioned dose”
In short: (§2)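 Mouse P388 leukemia model. Drugs were given intraperitoneally, either as a single injection or once daily for 9 consecutive days (fractioned schedule). Outcomes were median survival time in days, %T/C, and % body weight change.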

Mus musculus [6] = test: Percent T/C ([…]) for antitumor activity against P388 Leukemia in CD2 mice at fractioned dose treatment of 8 mg/Kg; type: functional; details: in the assay text read “single dose” for “fractioned dose”; in short: as §2
Mus musculus [7] = test: Mean relative body weight change of treated / mean relative body weight change of control when compound (3 mg/kg/day) administered to inhibit growth of human tumor xenograft GXF 97 was reported at day 14 in nude mice; type: functional
In short: (§3)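 GXF 97 xenograft grown subcutaneously in nude mice for 24 days, then randomized; ip dosing began 1 day later, given on days 1-4, with 4-5 mice per group. Read-out is mean relative body weight change of treated divided by mean relative body weight change of controls, in %.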

Mus musculus [8] = test: Body wieght treated/body weight untreated controls of compound (10 mg/Kg) was evaluated in vivo for antitumor activity against MAC 16 in female NMRI mice on day 12; type: functional
Mus musculus [9] = test: Ability of intraperitoneally administered compound (3 mg/kg/day) to inhibit growth of human tumor xenograft GXF 97 was assessed on day 14 in nude mice; type: functional; in short: as §1
Mus musculus [10] = test: Percentage change in body weight [(day 6 - day 1)/ day 1] for antitumor activity against P388 Leukemia in CD2 mice at fractioned dose treatment of 12 mg/kg; type: functional; details: in the assay text read “single dose treatment” for “fractioned dose treatment”; in short: as §2
Mus musculus [11] = test: Percent T/C ([…]) for antitumor activity against P388 Leukemia in CD2 mice at fractioned dose treatment of 2 mg/kg; type: functional; in short: as §2
Mus musculus [12] = test: Mean relative body weight change of treated / mean relative body weight change of control when compound (3 mg/kg/day) administered to inhibit growth of human tumor xenograft GXF 97 was reported at day 21 in nude mice; type: functional; in short: as §3
WiDr = test: In vitro antitumor activity against WiDr colon carcinoma tumor cell line was determined; type: functional; details: Homo sapiens, read-out: ID50 (the source's name)
In short: (§4)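 Cell growth inhibition in vitro measured by the PIT method, with mitomycin C as positive reference.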

Mus musculus [13] = test: Mean relative body weight change of treated / mean relative body weight change of control when compound (3 mg/kg/day) administered to inhibit growth of human tumor xenograft GXF 97 was reported at day 28 in nude mice; type: functional; in short: as §3
Mus musculus [14] = test: Percentage change in body weight [(day 6 - day 1)/ day 1] for antitumor activity against P388 Leukemia in CD2 mice at fractioned dose treatment of 8 mg/Kg; type: functional; details: in the assay text read “single dose treatment” for “fractioned dose treatment”; in short: as §2
Mus musculus [15] = test: Ability of intraperitoneally administered compound (3 mg/kg/day) to inhibit growth of human tumor xenograft GXF 97 was assessed on day 28 in nude mice; type: functional; in short: as §1
L1210 = test: In vitro antitumor activity against L1210 lymphocytic leukemia tumor cell line was determined; type: functional; details: Mus musculus, read-out: ID50 (the source's name)
In short: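 Inhibition of L1210 leukemia colony formation in vitro, with mitomycin C as positive reference.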

Mus musculus [16] = test: Compound (10 mg/Kg) was evaluated in vivo for antitumor activity against MAC 13 in female NMRI mice on day 2 and ratio of tumor weight of treated to that of control was determined
A204 = test: In vitro antitumor activity against A204 rhabdomyosarcoma tumor cell line was determined; type: functional; details: Homo sapiens, read-out: ID50 (the source's name); in short: as §4
Mus musculus [17] = test: Median survival time in days for antitumor activity against P388 Leukemia in CD2 mice at fractioned dose treatment of 2 mg/kg; type: functional
In short: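 P388 leukemia-bearing mice were dosed intraperitoneally once daily for 9 consecutive days (fractioned schedule). The read-out was median survival time in days, reported alongside %T/C and % body weight change.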

Mus musculus [18] = test: Median survival time in days for antitumor activity against P388 Leukemia in CD2 mice at single dose treatment of 12 mg/Kg
Mus musculus [19] = test: Percentage change in body weight [(day 6 - day 1)/ day 1] for antitumor activity against P388 Leukemia in CD2 mice at fractioned dose treatment of 2 mg/Kg; type: functional; in short: as §2
Mus musculus [20] = test: Compound (10 mg/Kg) was evaluated in vivo for antitumor activity against MAC 16 in female NMRI mice on day 4 and ratio of tumor weight of treated to that of control was determined; type: functional
Mus musculus [21] = test: Percent inhibition of compound (10 mg/Kg) was evaluated in vivo for antitumor activity against MAC 13 in female NMRI mice on day 2; type: functional
In short: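 MAC 13 in female NMRI mice. Drugs were given in arachis oil BP by ip route on day 2 or day 29. % inhibition was derived from treated/untreated control tumor weight (volume); a negative value indicates stimulation.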

Mus musculus [22] = test: Relative tumor size on day 28 was reported when compound (3 mg/kg/day) administered to inhibit growth of human tumor xenograft GXF 97 in nude mice; type: functional
In short: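 GXF 97 human gastric xenograft grown subcutaneously in nude mice for 24 days, then mice randomized; treatment began 1 day later. Fractioned ip injections on days 1-4, or single iv injection on day 1; 4-5 mice per group. Tumor size from length and width; relative tumor size (% of controls) read at day 28.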

**Q.** For `COC1=CC(=O)c2c(c(COC(C)=O)c3n2CCC3OC(C)=O)C1=O` (stereo not given), which T/C (Mus musculus [1]) is on record?
**A.** Its T/C is 31.7%.

**Q.** What about the T/C (Mus musculus [2]) of the same compound?
**A.** The T/C was 104%.

**Q.** What about the BW (Mus musculus [3]) of the same compound?
**A.** The BW was 105%.

**Q.** And the MST (Mus musculus [4])?
**A.** The MST was 11 days.

**Q.** What about the T/C (Mus musculus [5]) of the same compound?
**A.** Its T/C is 91%.

**Q.** What about the T/C (Mus musculus [6]) of the same compound?
**A.** The T/C was 100%.

**Q.** And the BWC (Mus musculus [7])?
**A.** Its BWC is 89.6%.

**Q.** And the BW (Mus musculus [8])?
**A.** The BW was 81%.

**Q.** And the T/C (Mus musculus [9])?
**A.** The T/C was 39.3%.

**Q.** What about the BWC (Mus musculus [10]) of the same compound?
**A.** The BWC was -1.8%.

**Q.** And the T/C (Mus musculus [11])?
**A.** Its T/C is 109%.

**Q.** What about the BWC (Mus musculus [12]) of the same compound?
**A.** Its BWC is 86.5%.

**Q.** And the IC50 (WiDr)?
**A.** Its IC50 is 0.037 µg/mL (≈ 0.107 µM).

**Q.** What about the BWC (Mus musculus [13]) of the same compound?
**A.** The BWC was 87.1%.

**Q.** And the BWC (Mus musculus [14])?
**A.** Its BWC is -2%.

**Q.** And the T/C (Mus musculus [15])?
**A.** The T/C was 31.7%.

**Q.** And the IC50 (L1210)?
**A.** The IC50 was 0.495 µg/mL (≈ 1.43 µM).

**Q.** And the T/C (Mus musculus [16])?
**A.** Its T/C is 152%.

**Q.** And the IC50 (A204)?
**A.** Its IC50 is 8 ng/mL (≈ 0.023 µM).

**Q.** And the MST (Mus musculus [17])?
**A.** Its MST is 12 days.

**Q.** What about the MST (Mus musculus [18]) of the same compound?
**A.** The MST was 10 days.

**Q.** And the BWC (Mus musculus [19])?
**A.** The BWC was -20.9%.

**Q.** What about the T/C (Mus musculus [20]) of the same compound?
**A.** Its T/C is 99%.

**Q.** And the I (Mus musculus [21])?
**A.** Its I is -52%.

**Q.** What about the “Relative TS” value (Mus musculus [22]) of the same compound?
**A.** Its value is 210.1%.
